Drawing on ChEMBL document CHEMBL3414473, this text covers Kd, Activity and inhibition for one compound.

The source made the active and inactive calls. No cut-off for these calls is given here.

Data set [1] addresses T1, 3-phosphoinositide-dependent protein kinase 1 (Homo sapiens, UniProt O15530).
T1 sequence (O15530 whole entry): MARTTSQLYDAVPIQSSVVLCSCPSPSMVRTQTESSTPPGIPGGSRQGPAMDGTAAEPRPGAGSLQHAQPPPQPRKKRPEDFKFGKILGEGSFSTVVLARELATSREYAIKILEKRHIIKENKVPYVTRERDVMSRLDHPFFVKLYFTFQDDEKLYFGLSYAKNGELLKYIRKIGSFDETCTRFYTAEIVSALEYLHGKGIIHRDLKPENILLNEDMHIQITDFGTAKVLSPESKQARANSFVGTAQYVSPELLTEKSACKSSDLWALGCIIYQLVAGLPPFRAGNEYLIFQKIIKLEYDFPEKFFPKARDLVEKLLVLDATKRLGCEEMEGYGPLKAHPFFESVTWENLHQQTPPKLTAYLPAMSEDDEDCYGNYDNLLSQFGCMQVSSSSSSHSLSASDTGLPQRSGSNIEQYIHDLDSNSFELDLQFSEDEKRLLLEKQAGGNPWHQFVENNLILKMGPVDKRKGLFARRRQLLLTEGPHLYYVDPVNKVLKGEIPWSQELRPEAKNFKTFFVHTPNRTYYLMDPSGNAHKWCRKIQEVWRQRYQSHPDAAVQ
The data set can be described thus: Binding affinity to GST-tagged PH domain of PDK1 (unknown origin) by surface Plasmon resonance spectroscopy. Summed up:
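SPR: GST-tagged PH domain fusion protein immobilized on CM5 chip by amine coupling to about 17000 RU. Analyte injected at 1–20 µM at 30 µL/min; DMSO in samples and running buffer ≤1% (v/v). Kd obtained from sensorgram fitting.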

Data set [2] deals with PC-3. The experiment in a line: In vivo antitumor efficacy in human PC3 cells xenografted athymic nude mouse assessed as inhibition of tumor growth at 50 mg/kg, ip for 21 days relative to vehicle treated control. The format is functional, organism-based. More on the design: dose 50 mg/kg. Summed up: (§1)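 Athymic nude mice given PC-3 cells sc (1 × 10⁶ per mouse); at about 50 mm³, randomized (n = 7) and dosed once daily for 21 days either ip at 50 mg/kg (vehicle saline/PEG400/DMSO/Tween 80, 65:20:10:5) or by oral gavage at 100 mg/kg (vehicle 0.5% methylcellulose/0.1% Tween 80 in water). Tumor volume measured weekly by calipers (width² × length × 0.52); phospho-proteins checked by Western blotting of tumor lysates.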

The subject of data set [3] is PC-3. The experiment in a line: In vivo antitumor efficacy in human PC3 cells xenografted athymic nude mouse assessed as decrease in phosphorylation of Akt at Ser473 in tumor at 100 mg/kg, po for 21 days relative to vehicle treated control. Type of data set: functional, organism-based. More on the design: dose 100 mg/kg. Summed up:
as §1

Data set [4] relates to PC-3. The data set can be described thus: In vivo antitumor efficacy in human PC3 cells xenografted athymic nude mouse assessed as decrease in phosphorylation of Akt at Thr308 in tumor at 50 mg/kg, ip for 21 days relative to vehicle treated control. The format is functional, organism-based. More on the design: dose 50 mg/kg. An outline of the steps:
as §1

The subject of the next data set is PrEC. The data set can be described thus: Antiproliferative activity against human PrEC cells assessed as suppression of cell viability after 24 hrs by MTT assay in serum free medium. The format is cell-based.
The target in data set [5] is PH domain leucine-rich repeat-containing protein phosphatase 1 (Homo sapiens, UniProt O60346). The experiment in a line: Inhibition of PHLPP1-mediated reduction in phosphorylation of Akt at Thr308 in human PC3 cells after 24 hrs by Western blot analysis. Conditions: PC-3. Type of data set: cell-based. An outline of the steps: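 LNCaP or PC-3 cells treated at various concentrations for 24 h in serum-free medium. Lysed in SDS buffer (50 mM Tris pH 8, 10 mM EDTA, 1% SDS, protease inhibitors); equal protein run on SDS-PAGE and transferred to nitrocellulose. Primary antibodies 1:1000 overnight at 4 °C, HRP secondary 1:2000; detected by ECL.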

Data set [6] deals with PC-3. The data set can be described thus: In vivo antitumor efficacy in human PC3 cells xenografted athymic nude mouse assessed as decrease in phosphorylation of Akt at Ser473 in tumor at 50 mg/kg, ip for 21 days relative to vehicle treated control. The format is functional, organism-based. More on the design: dose 50 mg/kg. An outline of the steps:
as §1

Chain of PH domain leucine-rich repeat-containing protein phosphatase 1 (O60346 whole entry, the tested form may be a part): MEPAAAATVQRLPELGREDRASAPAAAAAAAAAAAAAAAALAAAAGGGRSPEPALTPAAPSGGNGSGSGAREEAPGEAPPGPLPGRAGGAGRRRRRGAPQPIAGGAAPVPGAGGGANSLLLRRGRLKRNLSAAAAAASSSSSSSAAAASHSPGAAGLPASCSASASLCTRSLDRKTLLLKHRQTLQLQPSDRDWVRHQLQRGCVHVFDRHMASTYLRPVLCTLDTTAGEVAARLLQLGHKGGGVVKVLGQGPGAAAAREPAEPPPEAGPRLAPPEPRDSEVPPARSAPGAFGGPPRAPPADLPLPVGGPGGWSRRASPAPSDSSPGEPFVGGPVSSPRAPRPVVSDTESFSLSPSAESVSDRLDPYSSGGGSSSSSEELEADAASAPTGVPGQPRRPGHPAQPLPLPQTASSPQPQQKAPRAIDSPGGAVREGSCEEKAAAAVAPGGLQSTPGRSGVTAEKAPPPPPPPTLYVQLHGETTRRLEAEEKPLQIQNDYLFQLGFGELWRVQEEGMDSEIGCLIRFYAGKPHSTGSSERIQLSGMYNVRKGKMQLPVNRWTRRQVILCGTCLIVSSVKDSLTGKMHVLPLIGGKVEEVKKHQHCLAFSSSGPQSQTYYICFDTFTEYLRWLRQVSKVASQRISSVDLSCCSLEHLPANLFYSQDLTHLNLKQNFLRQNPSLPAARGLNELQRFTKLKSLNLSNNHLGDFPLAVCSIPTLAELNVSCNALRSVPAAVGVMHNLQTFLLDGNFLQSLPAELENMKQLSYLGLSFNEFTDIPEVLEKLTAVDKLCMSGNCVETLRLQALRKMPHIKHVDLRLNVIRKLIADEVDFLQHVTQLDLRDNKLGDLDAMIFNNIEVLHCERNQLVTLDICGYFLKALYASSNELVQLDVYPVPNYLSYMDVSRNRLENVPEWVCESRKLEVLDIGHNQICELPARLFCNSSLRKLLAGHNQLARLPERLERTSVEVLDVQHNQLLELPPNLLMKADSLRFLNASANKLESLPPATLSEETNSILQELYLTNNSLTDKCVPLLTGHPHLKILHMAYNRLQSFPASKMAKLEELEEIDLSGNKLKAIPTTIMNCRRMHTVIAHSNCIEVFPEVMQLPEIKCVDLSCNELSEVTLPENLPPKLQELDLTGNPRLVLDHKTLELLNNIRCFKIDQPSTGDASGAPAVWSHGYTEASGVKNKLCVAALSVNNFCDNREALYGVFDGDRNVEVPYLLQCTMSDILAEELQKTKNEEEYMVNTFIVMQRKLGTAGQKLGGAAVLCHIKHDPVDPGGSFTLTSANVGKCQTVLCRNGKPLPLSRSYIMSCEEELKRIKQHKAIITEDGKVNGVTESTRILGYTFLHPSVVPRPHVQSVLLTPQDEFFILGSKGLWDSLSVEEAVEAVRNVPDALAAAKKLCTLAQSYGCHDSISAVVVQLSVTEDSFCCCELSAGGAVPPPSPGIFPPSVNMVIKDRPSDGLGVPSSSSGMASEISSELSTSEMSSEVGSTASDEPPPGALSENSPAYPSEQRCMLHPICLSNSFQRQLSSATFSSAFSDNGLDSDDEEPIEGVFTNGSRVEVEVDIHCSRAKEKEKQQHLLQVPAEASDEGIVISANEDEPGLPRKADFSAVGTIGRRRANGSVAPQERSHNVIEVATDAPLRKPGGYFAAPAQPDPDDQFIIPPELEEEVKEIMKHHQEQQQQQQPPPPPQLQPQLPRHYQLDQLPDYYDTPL

In data set [1], `Cc1c(S(N)(=O)=O)cc2c(c1C)OC(C)(CCCC(C)C)CC2` (configuration not stated) showed a Kd of 19.5 µM. Also, the outcome in the data set on PC-3 [2] and in the data set with PC-3 [3] was Active. In addition, the inhibition result (in the data set with PC-3 [4]; in data set [5]) was “inactive” each time. The Activity result in the data set with PrEC is on record as “Non-toxic”. In addition, the inhibition entry in the data set with PC-3 [6] is “Active”.
